Results on two compounds are retold here after ChEMBL document CHEMBL3232904, “Discovery of novel quinoline carboxylic acid series as DGAT1 inhibitors” (Bioorg Med Chem Lett, 2014).

Data set [1] is described as follows: AUC in rat at 10 mg/kg, po. It is filed as ADME, organism-based. Details: dose 10 mg/kg, route oral; call rule not given here. The settings on record: plasma.
The subject of data set [2] is Plasma. The data set can be described thus: Metabolic stability in mouse plasma at 25 degC. It is filed as ADME, cell-free.
Data set [3] deals with Mus musculus. As to the kind of experiment: Reduction of postprandial plasma triglyceride level in C57BL/6J mouse at 3 mg/kg, po administered 15 mins prior to corn oil bolus challenge measured after 2 hrs relative to vehicle-treated control. The class given is functional. More on the design: scale not given: the % may be the effect or the level left. In outline: (§1)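 Vehicle is 20% hydroxypropyl-β-cyclodextrin; compound or vehicle is given 15 min before time 0. Mice receive a 0.25 mL corn oil bolus at time 0. Terminal blood is taken by heart puncture at 120 min. Plasma TG is measured by an enzymatic colorimetric kit with absorbance read at 600 nm. Values are the mean ± SEM from eight studies, as % reduction versus vehicle.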

The test system of data set [4] is Plasma. The data set can be described thus: Metabolic stability in human plasma at 25 degC. It is filed as ADME, cell-free.
Data set [5] concerns Plasma. As to the kind of experiment: Metabolic stability in rat plasma at 25 degC. The class given is ADME, cell-free.
The target in data set [6] is T1, Diacylglycerol O-acyltransferase 1 (Mus musculus, UniProt Q9Z2A7).
T1 sequence (Q9Z2A7 whole entry): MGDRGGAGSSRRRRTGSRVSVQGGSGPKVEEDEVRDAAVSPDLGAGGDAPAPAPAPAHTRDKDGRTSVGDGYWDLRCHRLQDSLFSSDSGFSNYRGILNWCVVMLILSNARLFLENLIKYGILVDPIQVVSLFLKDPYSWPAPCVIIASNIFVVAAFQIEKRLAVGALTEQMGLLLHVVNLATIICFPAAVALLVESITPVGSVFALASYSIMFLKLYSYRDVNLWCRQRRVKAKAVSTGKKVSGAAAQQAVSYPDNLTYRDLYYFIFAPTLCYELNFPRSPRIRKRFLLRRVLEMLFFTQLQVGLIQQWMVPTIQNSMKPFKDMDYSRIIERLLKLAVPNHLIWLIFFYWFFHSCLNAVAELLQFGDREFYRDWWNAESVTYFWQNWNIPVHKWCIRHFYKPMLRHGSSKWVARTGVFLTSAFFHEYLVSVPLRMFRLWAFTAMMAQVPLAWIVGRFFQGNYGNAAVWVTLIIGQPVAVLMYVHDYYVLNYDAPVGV
As to the kind of experiment: Inhibition of mouse DGAT1. In short, it runs like this: (§2)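 IC50 values are the average of at least two independent determinations.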

Data set [7] concerns the target T2, Sterol O-acyltransferase 2 (Homo sapiens, UniProt O75908).
T2 sequence (O75908 whole entry): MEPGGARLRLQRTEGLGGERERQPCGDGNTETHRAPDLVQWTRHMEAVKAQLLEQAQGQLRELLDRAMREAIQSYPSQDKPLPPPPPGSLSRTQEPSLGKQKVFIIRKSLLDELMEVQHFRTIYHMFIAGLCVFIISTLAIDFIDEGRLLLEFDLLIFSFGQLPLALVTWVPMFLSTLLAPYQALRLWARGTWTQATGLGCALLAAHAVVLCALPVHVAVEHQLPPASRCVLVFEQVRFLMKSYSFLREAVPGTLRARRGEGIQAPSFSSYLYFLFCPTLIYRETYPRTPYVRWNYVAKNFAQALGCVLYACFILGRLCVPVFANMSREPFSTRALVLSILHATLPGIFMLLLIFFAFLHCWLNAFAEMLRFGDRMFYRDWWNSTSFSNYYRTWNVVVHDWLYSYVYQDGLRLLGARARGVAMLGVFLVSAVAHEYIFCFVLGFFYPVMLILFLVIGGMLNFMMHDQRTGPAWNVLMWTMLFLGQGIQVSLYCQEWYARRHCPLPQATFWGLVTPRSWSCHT
The data set can be described thus: Inhibition of human ACAT2. In outline: as §2

The next data set concerns the target T3, Cytochrome P450 1A1 (Homo sapiens, UniProt P04798).
T3 sequence (P04798 whole entry): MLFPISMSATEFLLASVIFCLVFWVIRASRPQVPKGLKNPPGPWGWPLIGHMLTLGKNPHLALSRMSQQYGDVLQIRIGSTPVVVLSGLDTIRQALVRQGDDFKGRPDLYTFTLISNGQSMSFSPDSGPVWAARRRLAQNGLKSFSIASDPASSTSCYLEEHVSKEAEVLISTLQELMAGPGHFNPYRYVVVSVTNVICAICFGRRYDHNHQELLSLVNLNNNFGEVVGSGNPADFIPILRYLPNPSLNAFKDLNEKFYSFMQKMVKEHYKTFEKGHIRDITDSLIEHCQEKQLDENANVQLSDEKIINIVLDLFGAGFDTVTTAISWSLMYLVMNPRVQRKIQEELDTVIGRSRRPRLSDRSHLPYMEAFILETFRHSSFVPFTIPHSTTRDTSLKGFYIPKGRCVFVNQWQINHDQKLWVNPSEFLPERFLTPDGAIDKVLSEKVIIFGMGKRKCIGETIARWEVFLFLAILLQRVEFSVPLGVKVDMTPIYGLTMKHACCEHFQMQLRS
The data set can be described thus: Induction of CYP1A1 (unknown origin). It is filed as ADME.

Data set [8] deals with Mus musculus. The data set can be described thus: Reduction of plasma triglyceride level in C57BL/6J mouse at 3 mg/kg, po administered 15 mins prior to corn oil bolus challenge measured after 12 hrs relative to vehicle-treated control. Details: scale not given: the % may be the effect or the level left. It is filed as functional.
Data set [9] concerns the target T4, PXR (nuclear receptor subfamily 1 group I member 2) (Homo sapiens, UniProt O75469).
T4 sequence (O75469 whole entry): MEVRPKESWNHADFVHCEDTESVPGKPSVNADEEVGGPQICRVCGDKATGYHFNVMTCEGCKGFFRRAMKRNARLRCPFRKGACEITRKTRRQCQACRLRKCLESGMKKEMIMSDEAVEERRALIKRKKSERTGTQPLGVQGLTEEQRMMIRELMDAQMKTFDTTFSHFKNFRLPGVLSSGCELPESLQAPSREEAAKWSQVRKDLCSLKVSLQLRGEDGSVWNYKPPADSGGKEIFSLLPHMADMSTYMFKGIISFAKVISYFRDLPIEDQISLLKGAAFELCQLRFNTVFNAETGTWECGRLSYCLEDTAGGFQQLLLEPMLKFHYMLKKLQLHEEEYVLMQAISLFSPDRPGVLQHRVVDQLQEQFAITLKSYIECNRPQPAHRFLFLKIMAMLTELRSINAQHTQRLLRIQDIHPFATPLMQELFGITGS
The data set can be described thus: Activation of PXR (unknown origin) at 10 uM. The class given is ADME. The settings on record: read-out: FC.

Data set [10] concerns Mus musculus. The data set can be described thus: Reduction of postprandial plasma triglyceride level in C57BL/6J mouse at 1 mg/kg, po administered 15 mins prior to corn oil bolus challenge measured after 2 hrs relative to vehicle-treated control. It is filed as functional. Details: scale not given: the % may be the effect or the level left. In short, it runs like this: as §1

As a reminder, the AUC is concentration integrated over time. The IC50 is the midpoint of a concentration-inhibition curve.

For the compound `CC(C)c1cccc(NC(=O)c2ccnc3cc(-c4ccc([C@H]5CC[C@H](CC(=O)O)CC5)cc4)ccc23)c1`, the AUC in [1] worked out at 0.03 µM·h. The Stability in the data set on Plasma [2], with Plasma [4] and with Plasma [5] was 12 h throughout. The Activity in the data set on Mus musculus [3] is recorded as -76%. This compound also showed an IC50 in data set [6] of 23 nM.

As to `Cc1cc(C(=O)Nc2ccccc2)c2ccc(-c3ccc([C@H]4CC[C@H](CC(=O)O)CC4)cc3)cc2n1`, the half-maximal inhibitory concentration (IC50) was 1100 nM in data set [7] and 10 nM in data set [6]. For the same compound, the Activity result at Cytochrome P450 1A1 is “Active”; with Mus musculus [8] it was -79%; in the data set with Mus musculus [3], -100%; in the data set on Mus musculus [10], -94%. The compound also registered an AUC in data set [1] of 79 µM·h. For the same compound, the fold induction at 10 µM in data set [9] stood at 1.4.
